According to ChEMBL document CHEMBL4387709, “Discovery of Quinoline Analogues as Potent Antivirals against Enterovirus D68 (EV-D68)” (J Med Chem, 2019):
pEC50: −log10 of the molar value. Calls of active or inactive are those of the source. The calls are words filed in the database; no cut-off is given here.

Tests used:
[1] = Selectivity index, ratio of CC50 for human RD cells to EC50 for Enterovirus D68 US/KY/14-18953 infected in human RD cells; type: toxicity, cell-based; settings: read-out: Ratio CC50/EC50
enterovirus D68 [2] = assay: Antiviral activity against Enterovirus D68 US/KY/14-18953 infected in human RD cells assessed as inhibition of virus-induced cytopathic effect incubated for 5 mins under shaking condition and measured after 3 days by neutral red dye-based photometric method; type: functional, organism-based; settings: Enterovirus D, US/KY/14-18953, RD
Summary of the method: (§1)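 RD cells seeded one day ahead to ~90% confluence, PBS (Mg/Ca) wash, infected at ~MOI 0.01 with EV-D68 in DMEM/2% FBS/30 mM MgCl2 at 33 °C, 5% CO2. Compounds and 1% P/S added after 1 h. Plates shaken ~5 min, held 3 days, viable cells stained with neutral red (66 µg/ml), A540 read. EC50 from dose-response fits, triplicates.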

[3] = Cytotoxicity against human RD cells after 3 days by neutral red dye-based photometric method; type: cell-based; settings: RD cells
enterovirus D68 [4] = assay: Antiviral activity against Enterovirus D68 US/MO/14-18947 infected in human RD cells assessed as inhibition of virus-induced cytopathic effect incubated for 5 mins under shaking condition and measured after 3 days by neutral red dye-based photometric method; type: functional, organism-based; settings: Enterovirus D, US/MO/14-18947, RD; summary of the method: as §1
SH-SY5Y = assay: Cytotoxicity against human SH-SY5Y cells after 3 days by neutral red dye-based photometric method; type: cell-based; settings: 72 h
Summary of the method: (§2)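 Uninfected cells run as in the CPE assay (33 °C, 3 days, same media) with compound. Viability by neutral red staining and 540 nm absorbance. CC50 from dose-response curves, triplicate experiments.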

Influenza A virus = assay: Antiviral activity against Influenza A virus (A/California/07/2009(H1N1)) at 10 uM after 2 days by plaque assay; type: functional, organism-based
HeLa = assay: Cytotoxicity against human HeLa cells after 3 days by neutral red dye-based photometric method; type: cell-based; settings: 72 h; summary of the method: as §2
enterovirus D68 [5] = assay: Antiviral activity against Enterovirus D68 US/MO/14-18947 infected in human A172 cells assessed as inhibition of virus-induced cytopathic effect incubated for 5 mins under shaking condition and measured after 3 days by neutral red dye-based photometric method; type: functional, organism-based; settings: Enterovirus D, US/MO/14-18947, A 172
Summary of the method: (§3)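 A172 cells (DMEM, 10% FBS) grown ~90% confluent, infected with EV-D68 at ~MOI 0.3 in DMEM/2% FBS/30 mM MgCl2 and kept at 33 °C. P/S and compounds added 1 h later. Brief orbital shaking, then 3-day incubation. Neutral red staining with 540 nm absorbance. EC50 from best-fit dose-response curves in triplicate.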

enterovirus D68 [6] = assay: Antiviral activity against Enterovirus D68 US/MO/14-18947 infected in human SH-SY5Y cells assessed as inhibition of virus-induced cytopathic effect incubated for 5 mins under shaking condition and measured after 3 days by neutral red dye-based photometric method; type: functional, organism-based; settings: Enterovirus D, US/MO/14-18947, SH-SY5Y
Summary of the method: (§4)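 Virus at ~MOI 1 applied to SH-SY5Y cells (50% DMEM/50% F-12, 10% FBS) at ~90% confluence in DMEM/2% FBS/30 mM MgCl2 at 33 °C. Compounds added after 1 h with 1% P/S, shaken ~5 min, incubated 3 days. Viability read by neutral red uptake (A540). EC50 fitted from dose-response, triplicate.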

enterovirus D68 [7] = assay: Antiviral activity against Enterovirus D68 […] infected in human RD cells assessed as inhibition of virus-induced cytopathic effect incubated for 5 mins under shaking condition and measured after 3 days by neutral red dye-based photometric method; type: functional, organism-based; settings: Enterovirus D; summary of the method: as §1
enterovirus D68 [8] = assay: Antiviral activity against Enterovirus D68 US/KY/14-18953 infected in human SH-SY5Y cells assessed as inhibition of virus-induced cytopathic effect incubated for 5 mins under shaking condition and measured after 3 days by neutral red dye-based photometric method; type: functional, organism-based; settings: Enterovirus D, US/KY/14-18953, SH-SY5Y; summary of the method: as §4
enterovirus D68 [9] = assay: Antiviral activity against Enterovirus D68 US/IL/14-18956 infected in human RD cells assessed as inhibition of virus-induced cytopathic effect incubated for 5 mins under shaking condition and measured after 3 days by neutral red dye-based photometric method; type: functional, organism-based; settings: Enterovirus D, US/IL/14-18956, RD; summary of the method: as §1
RD [10] = assay: Inhibition of 2C protein in Enterovirus D68 US/KY/14-18953 infected in human RD cells assessed as reduction of VP1 expression at 1 uM measured at 9 hrs post infection by DAPI-staining based microscopy; type: cell-based
Summary of the method: (§5)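 Fixed at 9 hpi (4% formaldehyde), 0.2% Triton X-100 permeabilized, blocked with 10% bovine serum. Stained with rabbit anti-VP1 plus Alexa-488 secondary, nuclei with 300 nM DAPI. Confocal microscopy.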

A 172 = assay: Cytotoxicity against human A172 cells after 3 days by neutral red dye-based photometric method; type: cell-based; settings: a 172, 72 h; summary of the method: as §2
A549 = assay: Cytotoxicity against human A549 cells after 3 days by neutral red dye-based photometric method; type: cell-based; settings: a549, 72 h; summary of the method: as §2
enterovirus D68 [11] = assay: Antiviral activity against Enterovirus D68 US/KY/14-18953 infected in human A172 cells assessed as inhibition of virus-induced cytopathic effect incubated for 5 mins under shaking condition and measured after 3 days by neutral red dye-based photometric method; type: functional, organism-based; settings: Enterovirus D, US/KY/14-18953, A 172; summary of the method: as §3
RD [12] = assay: Inhibition of 2C protein in Enterovirus D68 US/KY/14-18953 infected in human RD cells assessed as reduction of VP1 expression at 1 uM measured at 9 hrs post infection by Western blot analysis; type: cell-based
Summary of the method: (§6)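 Equal protein separated and blotted to PVDF. Probed with rabbit anti-VP1 and mouse anti-GAPDH (1:3,000), HRP secondary, chemiluminescent detection. Mean of two independent experiments ± SD.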

RD [13] = assay: Inhibition of 2C protein in Enterovirus D68 US/KY/14-18953 infected in human RD cells assessed as reduction of viral RNA synthesis at 1 uM measured at 9 hrs post infection by reagent-based RT-qPCR method relative to control; type: cell-based
Summary of the method: (§7)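 DNase-treated. 1.2 µg reverse-transcribed with oligo(dT)18. qPCR run 95 °C 10 min, then 40 cycles of 95 °C 15 s/60 °C 60 s, with melt curve. Compared with DMSO control, one-way ANOVA, mean of two experiments ± SD.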

Influenza B virus = assay: Antiviral activity against Influenza B virus (B/Brisbane/60/2008) at 10 uM after 2 days by plaque assay; type: functional, organism-based
enterovirus D68 [14] = assay: Antiviral activity against Enterovirus D68 US/MO/14-18949 infected in human RD cells assessed as inhibition of virus-induced cytopathic effect incubated for 5 mins under shaking condition and measured after 3 days by neutral red dye-based photometric method; type: functional, organism-based; settings: Enterovirus D, US/MO/14-18949, RD; summary of the method: as §1
[15] = Inhibition of sodium channel in rat dorsal root ganglia neurons assessed as reduction in veratridine-induced intracellular calcium influx at 2 to 50 uM after overnight incubation by Fura-2AM dye based fluorescence microscopy; type: cell-based
RD [16] = assay: Inhibition of 2C protein in Enterovirus D68 US/KY/14-18953 infected in human RD cells assessed as reduction of viral RNA level at 3 uM measured at 9 hrs post infection by RT-qPCR method relative to control; type: cell-based; summary of the method: as §7
RD [17] = assay: Inhibition of 2C protein in Enterovirus D68 US/KY/14-18953 infected in human RD cells assessed as reduction of VP1 expression at 3 uM measured at 9 hrs post infection by DAPI-staining based microscopy; type: cell-based; summary of the method: as §5
[18] = Inhibition of sodium channel in rat dorsal root ganglia neurons assessed as reduction in veratridine-induced intracellular calcium influx at 20 to 50 uM after overnight incubation by Fura-2AM dye based fluorescence microscopy; type: cell-based
RD [19] = assay: Inhibition of 2C protein in Enterovirus D68 US/KY/14-18953 infected in human RD cells assessed as reduction of VP1 expression at 3 uM measured at 9 hrs post infection by Western blot analysis; type: cell-based; summary of the method: as §6

SMILES | pEC50 (enterovirus D68 [2]) | pEC50 (enterovirus D68 [4]) | CC50 (SH-SY5Y) [µM] | Activity (Influenza A virus) | CC50 (HeLa) [µM] | pEC50 (enterovirus D68 [5]) | pEC50 (enterovirus D68 [6]) | pEC50 (enterovirus D68 [7]) | pEC50 (enterovirus D68 [8]) | pEC50 (enterovirus D68 [9]) | inhibition (RD [10]) | CC50 (A 172) [µM] | CC50 (A549) [µM] | pEC50 (enterovirus D68 [11]) | inhibition (RD [12]) | inhibition (RD [13]) [%] | Activity (Influenza B virus) | pEC50 (enterovirus D68 [14]) | further results
N=C(N)N [GUANIDINE] | 3.66 | – | – | – | – | – | – | – | – | – | – | – | – | – | – | – | – | – | selectivity ratio [1]: > 1.4; CC50 at 72 h [3]: > 300 µM
CN(C)CCNC(=O)c1cc(-c2cccs2)nc2ccccc12 | 7.40 | 7.22 | 136 | inactive | 51.2 | 7.00 | 8.00 | 7.30 | 7.00 | 7.22 | Active | 73.8 | 98.8 | 7.70 | Active | > 99 | inactive | 7.30 | –
CN(C)CCNC(=O)c1cc(-c2ccccc2)nc2ccccc12 | 6.40 | 6.52 | > 300 | inactive | 68.7 | 6.52 | 6.70 | 6.22 | 6.40 | 6.70 | Active | 88.4 | 121 | 6.40 | Active | > 99 | inactive | 6.22 | inhibition (INH) [15]: Not Active
CCCCOc1cc(C(=O)NCCN(CC)CC)c2ccccc2n1 [DIBUCAINE] | 5.28 | 5.46 | > 30 | inactive | 36 | 5.72 | 5.72 | 5.70 | 5.77 | – | – | > 30 | 37.5 | 5.43 | inactive | – | inactive | 5.54 | inhibition (RD [16]): 80%; inhibition (RD [17]): Active; inhibition (INH) [18]: Active; inhibition (RD [19]): Active
